Experimental data pooled from the literature.
Target: Serine/threonine-protein kinase PLK4 (PLK4, Homo sapiens, UniProt O00444)
Residues used in one study (O00444 1-970): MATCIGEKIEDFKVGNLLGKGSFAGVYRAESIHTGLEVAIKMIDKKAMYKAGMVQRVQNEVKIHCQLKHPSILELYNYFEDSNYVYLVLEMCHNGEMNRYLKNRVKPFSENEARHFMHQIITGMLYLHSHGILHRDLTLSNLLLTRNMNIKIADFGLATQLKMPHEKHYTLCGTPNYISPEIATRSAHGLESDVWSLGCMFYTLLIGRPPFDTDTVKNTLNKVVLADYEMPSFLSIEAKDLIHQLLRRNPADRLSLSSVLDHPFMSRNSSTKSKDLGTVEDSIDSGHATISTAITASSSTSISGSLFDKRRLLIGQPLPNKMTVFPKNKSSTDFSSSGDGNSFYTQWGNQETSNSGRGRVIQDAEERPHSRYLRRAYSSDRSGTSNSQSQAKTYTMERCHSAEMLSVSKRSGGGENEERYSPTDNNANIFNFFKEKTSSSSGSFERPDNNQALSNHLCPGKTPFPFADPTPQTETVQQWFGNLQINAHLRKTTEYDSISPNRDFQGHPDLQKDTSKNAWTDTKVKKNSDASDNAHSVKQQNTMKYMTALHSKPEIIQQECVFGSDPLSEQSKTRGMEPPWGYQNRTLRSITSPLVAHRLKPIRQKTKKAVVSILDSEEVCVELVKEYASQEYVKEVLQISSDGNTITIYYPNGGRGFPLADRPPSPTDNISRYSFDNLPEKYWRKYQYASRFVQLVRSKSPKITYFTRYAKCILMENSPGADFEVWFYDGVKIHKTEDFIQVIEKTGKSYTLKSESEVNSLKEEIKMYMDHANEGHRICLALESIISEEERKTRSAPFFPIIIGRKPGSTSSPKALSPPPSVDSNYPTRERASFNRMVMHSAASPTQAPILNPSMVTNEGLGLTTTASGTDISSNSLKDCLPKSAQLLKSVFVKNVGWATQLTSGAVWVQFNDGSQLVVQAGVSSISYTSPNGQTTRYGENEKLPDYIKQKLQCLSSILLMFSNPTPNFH

SMILES | effect on | method | tested at | remaining binding [%]
C[C@@H]1CN(c2ccc3ncc(-c4ccc5[nH]nc(C6CC6)c5c4)n3n2)C[C@H](C)O1 | binding | competition with immobilised ligand | 0.5 µM | 90
c1cnn2ncc(-c3ccnc(N4CCC45COC5)n3)c2c1 | binding |  | 1 µM | 79
CC(C)(C)c1ccc(-c2nc(CBr)nn2-c2cccc(O)c2)cc1 | cell-free assay | competition with immobilised ligand | 10 µM | 88
CN(C)c1ncc(F)c(-c2cnn3ncccc23)n1 | binding |  | 1 µM | 100
COc1cnc(Nc2cccc(S(N)(=O)=O)c2)nc1N1CCN(c2ccccc2)C(=O)C1 | binding | competition with immobilised ligand | 1 µM | 96
O=C(Nc1c[nH]nc1C(=O)NC1CCNCC1)c1cc(F)cc(F)c1 | binding | competition with immobilised ligand | 1 µM | 97
O=C(N1CCS(=O)(=O)CC1)N1C[C@H](c2ccc(OC(F)(F)F)cc2)C[C@H](c2nc(C3CC3)no2)C1 | cell-free assay | competition with immobilised ligand | 1 µM | 100
CN(C)c1nccc(-c2cnc3ncccn23)n1 | binding |  | 1 µM | 68
Nc1ncc2c(n1)-c1c([nH]c3ccc(C#CC4CC4)cc13)CCCC2 | binding | competition with immobilised ligand | 1 µM | 87
CS(=O)(=O)N1CCCC(NC(=O)[C@H](CCC2CCCCC2)NC(=O)c2ccc(CNc3ncnc4c3nnn4-c3ccccc3)cc2)C1 (some centres unmarked) | cell-free assay | competition with immobilised ligand | 0.1 µM | 82
O=C(c1ccc(Nc2nccc(-c3cc4ccccc4s3)n2)cc1)N1CCC(N2CCCC2)CC1 | binding | competition with immobilised ligand | 1 µM | 56
CC(=O)Nc1c(C(C)=O)c(=O)n(C)c2nc(-c3ccc(Cl)cc3Cl)c(-c3ccc(Cl)cc3)cc12 | cell-free assay | competition with immobilised ligand | 1 µM | 100
COc1ccnn2ncc(-c3ccnc(N(C)C)n3)c12 | binding |  | 1 µM | 69
Cc1cc(C)c(-n2ccn3nc(-c4cccnc4)cc23)cc1NC(=O)c1cc(C#N)cc(S(F)(F)(F)(F)F)c1 | cell-free assay | competition with immobilised ligand | 0.1 µM | 64.1
Cc1cnc(Nc2ccc(C(=O)N3CCC(N4CCCC4)CC3)cc2)nc1-c1cc2ccccc2s1 | binding | competition with immobilised ligand | 1 µM | 14
FC(F)(F)Oc1cccc(-c2cnc3ccc(-c4ccncc4)nn23)c1 | cell-free assay | competition with immobilised ligand | 5 µM | 91
Cc1c[nH]c2nccc(Oc3c(F)cc(Nc4cc(Cl)nc(N)n4)cc3F)c12 | cell-free assay | competition with immobilised ligand | 0.1 µM | 82
